Compound activity as filed in PubChem BioAssay.
HCT116 PTEN-null = suppresses growth of cells with PTEN deletion; 1.2% of 140,000 active; viability, % at 10 µM; HCT116 PTEN-null viability, CellTiter-Glo, 60 h; stronger effect = lower value;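 active = viability at or below a set limit, 4 SD under the median of all tested compounds, cut at about 3.7% in these data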;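 note: PTEN knockout HCT116 line with beta catenin targeted HCT116 as companion control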
Fibroblast inh = blocks proliferation of human lung fibroblasts; LL 47 human lung fibroblast viability, ATP luminescence; stronger effect = lower value; viability, % at 10 µM; 1.1% of 85,000 active; AID 719;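 active = viability at or below 50% in the single dose screen; inactive = viability above 50%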;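 note: compound exposure lasted 72 h before the ATP readout; 100% = median luminescence of untreated cell-only wells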
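Assay system: human lung fibroblast line LL 47, low passage. Input: 1,150 fibroblasts seeded per well. Times: overnight cell rest, 72 h compound treatment at 37 °C. Evaluation: % viability of median cell-only signal. Technique: luminescent ATP detection, CellTiter-Glo. Control set: cell-only wells, no compound.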
bCat KO growth = beta-catenin-lacking colon tumor cell growth suppression; viability, % at 10 µM; AID 818; HCT116 beta-catenin knockout viability, CellTiter-Glo, 60 h; stronger effect = lower value; 1.5% of 140,000 active;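 active = viability at or under a set limit, the compound median less 4 SD, cut at about 6% in these data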;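 note: 0% = Hyamine 1622 control at 20 µM and 100% = untreated cell control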
H69AR growth 86K = blocks growth of human H69AR lung tumor cells | H69AR lung tumor viability, ATP luminescence, 72 h; stronger effect = lower value | viability, % at 10 µM | 6% of 85,000 active | AID 598;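 active = viability at or below 40%; inactive = viability above 40%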;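 note: multidrug resistant small cell line overexpressing MRP-1 efflux transporter; 100% = mean luminescence of untreated control wells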
HUVEC inhibit = blocks proliferation of human endothelial cells | HUVEC proliferation, CellTiter-Glo luminescence, 72 h; stronger effect = lower value | viability, % at 10 µM (by protocol) | 1.1% of 86,000 active | AID 648;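 active = viability at or below 30%; inactive = viability above 30%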;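 note: 100% = median luminescence of DMSO-only cell control wells on each plate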
Active calls of the source: *. Shown is part of a subset that was picked to be rich in hits.

O=C(c1ccccc1)c1ccc(OCC(O)CN2CCOCC2)cc1 (stereo not drawn) was read as Fibroblast inh 108, H69AR growth 86K 84 and HUVEC inhibit 98.
CN(C)CCCOC(=O)c1ccccc1Cl was read as HCT116 PTEN-null 106, Fibroblast inh 95, bCat KO growth 115, H69AR growth 86K 104 and HUVEC inhibit 87.
For CCOC(=O)c1cnc(-n2nc(C)cc2C)nc1NC(C)c1ccccc1 (stereo not drawn) the results were HCT116 PTEN-null 3.6*, Fibroblast inh 17*, bCat KO growth 2.3*, H69AR growth 86K 2.0* and HUVEC inhibit 41.
For CC(=O)Nc1ccc(N(CC(O)Cn2c3ccccc3c3ccccc32)S(=O)(=O)c2ccc(C)cc2)cc1 (stereo not drawn) the results were HCT116 PTEN-null 31 and bCat KO growth 43.
`Cc1cc(SCC(=O)c2ccccc2)n2nc(C)nc2n1` gave HCT116 PTEN-null 87, Fibroblast inh 81, bCat KO growth 76, H69AR growth 86K 66 and HUVEC inhibit 79.
`N#C/C(=C1\CCCN1)c1nc2ccccc2c(=O)[nH]1` gave HCT116 PTEN-null 91, Fibroblast inh 105, bCat KO growth 94, H69AR growth 86K 94 and HUVEC inhibit 91.
`O=C(CNC(=O)c1cccs1)NCC(=O)OCc1cccc(Cl)c1` gave HCT116 PTEN-null 95 and bCat KO growth 112.
For COc1ccc(C(=O)OCCN2CCOCC2)cc1OC the results were HCT116 PTEN-null 78, Fibroblast inh 101, bCat KO growth 83, H69AR growth 86K 93 and HUVEC inhibit 84.
`O=[n+]1cc(-c2ccc(Br)cc2)n([O-])c2c1CCC2` gave HCT116 PTEN-null 97 and bCat KO growth 96.
Screening CCC(=O)N1CCCn2c1nc1ccccc12 returned HCT116 PTEN-null 89, Fibroblast inh 91, bCat KO growth 83, H69AR growth 86K 91 and HUVEC inhibit 86.
`COCCCNCCCOc1ccc(Cl)cc1C(C)(C)C` gave HCT116 PTEN-null 3.1* and bCat KO growth 4.0*.
`CCCCCCCCCCCCCCCC[n+]1ccc(C(N)=O)cc1` gave HCT116 PTEN-null 1.1* and bCat KO growth 1.1*.
`N#Cc1ccc(-c2csc(NNC(=O)c3ccc(Br)cc3)n2)cc1` gave HCT116 PTEN-null 4 and bCat KO growth 2.8*.
For Cc1nn(Cc2ccc(Cl)cc2)c(C)c1NC(=O)c1cc(-c2ccc3c(c2)OCO3)on1 the results were HCT116 PTEN-null 83, Fibroblast inh 105, bCat KO growth 92, H69AR growth 86K 81 and HUVEC inhibit 49.
`CCCc1[nH][nH]c(=O)c1C(c1cccc(Cl)c1)C(C#N)C#N` (stereo not drawn) gave HCT116 PTEN-null 103, Fibroblast inh 90, bCat KO growth 93, H69AR growth 86K 17* and HUVEC inhibit 57.
Screening COC(=O)Sc1nc(N2CCOCC2)c2c(c1C#N)CC(C)(C)OC2 returned HCT116 PTEN-null 108, Fibroblast inh 92, bCat KO growth 109, H69AR growth 86K 47 and HUVEC inhibit 81.
For CC(=O)c1c(C)n(C)c2ccc(O)cc12 the results were HCT116 PTEN-null 101 and bCat KO growth 94.
For Cc1cccc(-n2c(=O)[nH]c3c(C(N)=O)nc(-c4ccccc4Cl)nc32)c1 the results were HCT116 PTEN-null 1.5*, Fibroblast inh 53, bCat KO growth 1.8*, H69AR growth 86K 2.5* and HUVEC inhibit 89.
For CCN1CCCC1CN(Cc1cc2ccc(C)cc2[nH]c1=O)C(=S)Nc1cccc(OC)c1 (stereo not drawn) the results were HCT116 PTEN-null 2.5* and bCat KO growth 3.5*.
`COc1ccc(/C(O)=C2\C(=O)C(=O)N(CC3CCCO3)C2c2cc(OC)ccc2OC)cc1` (stereo not drawn) gave HCT116 PTEN-null 90, Fibroblast inh 97, bCat KO growth 93, H69AR growth 86K 100 and HUVEC inhibit 81.
CCc1ccc(NC(=O)C(CC)Sc2nc3cc4c(cc3c(=O)n2Cc2ccco2)OCO4)cc1 (stereo not drawn) was read as HCT116 PTEN-null 15, Fibroblast inh 28*, bCat KO growth 1.8*, H69AR growth 86K 9.8* and HUVEC inhibit 35.
CCOC(=O)c1oc2ccccc2c1NC(=O)c1cccc(OC)c1OC was read as HCT116 PTEN-null 45, Fibroblast inh 89, bCat KO growth 54, H69AR growth 86K 30* and HUVEC inhibit 63.
CCCCCc1c(C)nc(Nc2nc(C)c3cc(OC)ccc3n2)[nH]c1=O was read as HCT116 PTEN-null 64, Fibroblast inh 96, bCat KO growth 57, H69AR growth 86K 70 and HUVEC inhibit 78.
Screening CCOC(=O)C1=C(O)/C(=C/c2ccc(C)o2)SC1=NC(=O)c1ccccc1C returned Fibroblast inh 58, H69AR growth 86K 17* and HUVEC inhibit 64.
For N#Cc1cc2c(nc1SCC(=O)Nc1nccs1)CCCCC2 the results were HCT116 PTEN-null 91, Fibroblast inh 95, bCat KO growth 82, H69AR growth 86K 69 and HUVEC inhibit 84.
CCCOC(=O)c1ccc(Oc2c(-c3ccc(OCC)cc3O)n[nH]c2C)cc1 was read as HCT116 PTEN-null 97, Fibroblast inh 54, bCat KO growth 103, H69AR growth 86K 2.2* and HUVEC inhibit 4.5*.
Screening O=C(N/N=C/C=C/c1ccc(Br)cc1)C(O)c1ccccc1 (stereo not drawn) returned HCT116 PTEN-null 87 and bCat KO growth 84.
Screening COC(=O)CCS(=O)(=O)c1nc(-c2ccccc2)cc(C(F)(F)F)n1 returned HCT116 PTEN-null 84, Fibroblast inh 28*, bCat KO growth 88, H69AR growth 86K 1.4* and HUVEC inhibit 55.
`Nc1cccc(Nc2nc(OC(C(F)(F)F)C(F)(F)F)nc(OC(C(F)(F)F)C(F)(F)F)n2)c1` gave HCT116 PTEN-null 2.4*, Fibroblast inh 63, bCat KO growth 6, H69AR growth 86K 1.5* and HUVEC inhibit 44.
`Cc1cc(=O)n(C(NC(=O)c2ccccc2)C(=O)c2ccccc2)cn1` (stereo not drawn) gave HCT116 PTEN-null 90, Fibroblast inh 99, bCat KO growth 95, H69AR growth 86K 86 and HUVEC inhibit 92.
`CCOC(=O)c1cnc(-n2nc(C)cc2C)nc1NNc1nc(-c2ccccc2)cc(-c2ccccc2)n1` gave HCT116 PTEN-null 4 and bCat KO growth 4.5*.
For COc1ccc(-c2cn3c(C)c(C(=O)N4CCc5ccccc5C4)sc3n2)cc1 the results were Fibroblast inh 102, H69AR growth 86K 22* and HUVEC inhibit 64.
For O=C(NCC1CCCO1)c1nnc(Cc2ccc(F)cc2)o1 (stereo not drawn) the results were HCT116 PTEN-null 102, Fibroblast inh 99, bCat KO growth 99, H69AR growth 86K 86 and HUVEC inhibit 95.
`O=C(Nc1ccc(Cl)cn1)c1cc2ccccc2o1` gave HCT116 PTEN-null 92, Fibroblast inh 87, bCat KO growth 86, H69AR growth 86K 87 and HUVEC inhibit 93.
Oc1cccc(Nc2nc(NCC3CCCO3)c3ccccc3n2)c1 (stereo not drawn) was read as HCT116 PTEN-null 3.4*, Fibroblast inh 90, bCat KO growth 1.9*, H69AR growth 86K 104 and HUVEC inhibit 85.
